Reference: ChEMBL document CHEMBL4622996, “Discovery of Vixotrigine: A Novel Use-Dependent Sodium Channel Blocker for the Treatment of Trigeminal Neuralgia” (ACS Med Chem Lett, 2020)
Activity calls are given as the source filed them. The rule behind the calls is not given here.

Columns and labels:
[1] = Volume of distribution in steady state in monkey at 0.5 mg/kg, iv; type: ADME, organism-based, Macaca mulatta; details: rhesus monkey, in vivo, read-out: Vdss
[2] = Tmax in monkey at 3 mg/kg, po; type: ADME, organism-based, Macaca mulatta; details: rhesus monkey, in vivo
[3] = Oral bioavailability in dog at 3 mg/kg; type: ADME, organism-based, Canis lupus familiaris; details: in vivo
Rattus norvegicus [4] = test: Antiinflammatory activity in complete Freund's adjuvant-induced knee joint rat model of subchronic inflammation assessed as inhibition of CFA-induced hypersensitivity to pain at 1 mg/kg, BID; type: functional, organism-based
How it was run: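 CFA-induced knee joint model of subchronic inflammation; oral 1 mg/kg BID over a 5-day dosing period; reversal of hypersensitivity compared against celecoxib.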

Rattus norvegicus [5] = test: Antiinflammatory activity in complete Freund's adjuvant-induced rat model assessed as inhibition of CFA-induced hypersensitivity to pain administered orally at a single dose; type: functional; details: po
[6] = Free plasma concentration in rat model of chronic constriction injury-induced neuropathic pain at 0.5 mg/kg, po BID administered 22 days post surgery and measured on day 8 at 0.5 hrs post-dose; type: ADME, organism-based; details: in vivo
How it was run: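 Chronic constriction injury neuropathic pain model in rat; oral dosing at 0.5 or 5 mg/kg BID starting day 22; mechanical allodynia read after 6 and 8 days of dosing; gabapentin 30 mg/kg po BID as positive control. Free plasma levels sampled on day 8, 0.5 h postdose.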

[7] = Ratio of drug level in brain to blood in rat; type: ADME, tissue-based; details: read-out: Kbb
[8] = Total blood clearance in dog blood at 0.5 mg/kg, iv; type: ADME, organism-based, Canis lupus familiaris
[9] = Volume of distribution in steady state in rat at 0.5 mg/kg, iv; type: ADME, organism-based; details: in vivo, read-out: Vdss
[10] = Tmax in dog at 3 mg/kg, po; type: ADME, organism-based, Canis lupus familiaris; details: in vivo
[11] = Cmax in rat at 3 mg/kg, po; type: ADME, organism-based; design: dose 3 mg/kg, route oral; details: in vivo
[12] = Plasma concentration in rat after measuring the spontaneous locomotor activity at 60 mg/kg, po measured after 60 mins post dose; type: ADME, organism-based
How it was run: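 Male rats, spontaneous locomotor activity test; oral doses 60, 100 or 300 mg/kg given 30 min before the session; plasma sampled 60 min postdose at 60 mg/kg.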

[13] = Half life in dog at 0.5 mg/kg, iv; type: ADME, organism-based, Canis lupus familiaris; details: in vivo
[14] = Cmax in dog at 3 mg/kg, po; type: ADME, organism-based, Canis lupus familiaris; design: dose 3 mg/kg, route oral; details: in vivo
Cytochrome P450 2C19 = Cytochrome P450 2C19 (Homo sapiens, UniProt P33261); test: Inhibition of CYP2C19 (unknown origin); type: ADME
[15] = Aqueous solubility of compound in HCl salt : water; type: physicochemical
[16] = Aqueous solubility of the compound in FeSSIF; type: physicochemical
Cytochrome P450 2A6 = target: T1, Cytochrome P450 2A6 (Homo sapiens, UniProt P11509); test: Inhibition of CYP2A6 (unknown origin); type: ADME
T1 sequence (P11509 whole entry): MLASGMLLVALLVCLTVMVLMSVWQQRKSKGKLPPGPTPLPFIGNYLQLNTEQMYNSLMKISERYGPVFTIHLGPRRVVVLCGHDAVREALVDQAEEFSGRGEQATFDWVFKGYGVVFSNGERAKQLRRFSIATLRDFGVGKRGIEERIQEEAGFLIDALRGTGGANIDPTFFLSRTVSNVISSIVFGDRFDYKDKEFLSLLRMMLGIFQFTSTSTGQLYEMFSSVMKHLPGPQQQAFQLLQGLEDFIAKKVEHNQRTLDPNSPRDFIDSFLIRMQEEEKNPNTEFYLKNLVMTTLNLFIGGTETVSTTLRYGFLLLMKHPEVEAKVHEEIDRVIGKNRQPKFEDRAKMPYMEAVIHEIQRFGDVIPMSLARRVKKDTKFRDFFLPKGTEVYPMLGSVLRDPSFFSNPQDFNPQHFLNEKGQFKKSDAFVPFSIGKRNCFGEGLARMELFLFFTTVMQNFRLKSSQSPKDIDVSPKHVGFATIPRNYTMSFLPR

Cytochrome P450 2C8 = target: T2, Cytochrome P450 2C8 (Homo sapiens, UniProt P10632); test: Inhibition of CYP2C8 (unknown origin); type: ADME
T2 sequence (P10632 whole entry): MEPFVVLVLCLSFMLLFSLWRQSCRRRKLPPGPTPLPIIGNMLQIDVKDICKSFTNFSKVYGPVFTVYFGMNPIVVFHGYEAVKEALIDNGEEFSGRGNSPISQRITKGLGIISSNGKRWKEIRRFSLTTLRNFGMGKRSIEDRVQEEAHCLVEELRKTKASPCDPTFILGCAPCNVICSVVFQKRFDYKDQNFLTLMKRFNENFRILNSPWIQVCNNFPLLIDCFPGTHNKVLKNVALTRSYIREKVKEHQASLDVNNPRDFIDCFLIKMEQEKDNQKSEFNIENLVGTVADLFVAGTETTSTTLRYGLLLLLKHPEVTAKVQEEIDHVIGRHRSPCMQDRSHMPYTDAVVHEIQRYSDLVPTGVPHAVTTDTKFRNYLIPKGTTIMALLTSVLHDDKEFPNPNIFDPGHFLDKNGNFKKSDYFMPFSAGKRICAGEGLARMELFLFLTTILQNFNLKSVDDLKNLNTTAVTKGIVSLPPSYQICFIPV

[17] = target: ATP-dependent translocase ABCB1 (Homo sapiens, UniProt P08183); test: Inhibition of P-glycoprotein (unknown origin) upto 100 uM
[18] = target: T3, Broad substrate specificity ATP-binding cassette transporter ABCG2 (Homo sapiens, UniProt Q9UNQ0); test: Inhibition of BCRP (unknown origin)
T3 sequence (Q9UNQ0 whole entry): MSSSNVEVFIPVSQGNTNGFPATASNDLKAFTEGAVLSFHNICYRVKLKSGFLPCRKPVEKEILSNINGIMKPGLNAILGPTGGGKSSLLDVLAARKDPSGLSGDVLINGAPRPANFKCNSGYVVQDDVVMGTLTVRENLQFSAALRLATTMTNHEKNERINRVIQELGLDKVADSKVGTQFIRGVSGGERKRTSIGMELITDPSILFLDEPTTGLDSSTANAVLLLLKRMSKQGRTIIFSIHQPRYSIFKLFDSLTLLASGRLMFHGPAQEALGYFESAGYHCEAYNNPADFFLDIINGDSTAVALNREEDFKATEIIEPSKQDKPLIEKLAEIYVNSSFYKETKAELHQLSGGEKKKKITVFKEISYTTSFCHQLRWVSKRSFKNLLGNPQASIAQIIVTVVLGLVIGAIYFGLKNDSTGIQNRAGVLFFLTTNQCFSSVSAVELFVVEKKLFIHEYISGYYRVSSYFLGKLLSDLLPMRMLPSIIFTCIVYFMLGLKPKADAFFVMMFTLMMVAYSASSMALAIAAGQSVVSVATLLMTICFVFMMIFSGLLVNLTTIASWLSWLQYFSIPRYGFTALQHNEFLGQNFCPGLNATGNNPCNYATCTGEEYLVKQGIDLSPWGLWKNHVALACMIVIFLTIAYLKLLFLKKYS

Sequence of Cytochrome P450 2C19 (P33261 whole entry): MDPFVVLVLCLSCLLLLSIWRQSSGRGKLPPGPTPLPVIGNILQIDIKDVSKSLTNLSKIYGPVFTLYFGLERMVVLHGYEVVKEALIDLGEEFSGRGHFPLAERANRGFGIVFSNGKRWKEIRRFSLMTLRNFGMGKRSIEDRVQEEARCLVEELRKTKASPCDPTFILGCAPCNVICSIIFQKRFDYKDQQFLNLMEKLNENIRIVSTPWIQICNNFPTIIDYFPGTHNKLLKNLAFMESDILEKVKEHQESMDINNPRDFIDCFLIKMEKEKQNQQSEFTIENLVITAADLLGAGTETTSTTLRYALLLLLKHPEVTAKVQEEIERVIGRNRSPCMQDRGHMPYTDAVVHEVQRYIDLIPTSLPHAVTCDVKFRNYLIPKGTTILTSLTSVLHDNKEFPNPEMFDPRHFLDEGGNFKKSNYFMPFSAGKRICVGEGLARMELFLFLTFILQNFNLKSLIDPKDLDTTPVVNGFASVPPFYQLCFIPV
Sequence of ATP-dependent translocase ABCB1 (P08183 whole entry): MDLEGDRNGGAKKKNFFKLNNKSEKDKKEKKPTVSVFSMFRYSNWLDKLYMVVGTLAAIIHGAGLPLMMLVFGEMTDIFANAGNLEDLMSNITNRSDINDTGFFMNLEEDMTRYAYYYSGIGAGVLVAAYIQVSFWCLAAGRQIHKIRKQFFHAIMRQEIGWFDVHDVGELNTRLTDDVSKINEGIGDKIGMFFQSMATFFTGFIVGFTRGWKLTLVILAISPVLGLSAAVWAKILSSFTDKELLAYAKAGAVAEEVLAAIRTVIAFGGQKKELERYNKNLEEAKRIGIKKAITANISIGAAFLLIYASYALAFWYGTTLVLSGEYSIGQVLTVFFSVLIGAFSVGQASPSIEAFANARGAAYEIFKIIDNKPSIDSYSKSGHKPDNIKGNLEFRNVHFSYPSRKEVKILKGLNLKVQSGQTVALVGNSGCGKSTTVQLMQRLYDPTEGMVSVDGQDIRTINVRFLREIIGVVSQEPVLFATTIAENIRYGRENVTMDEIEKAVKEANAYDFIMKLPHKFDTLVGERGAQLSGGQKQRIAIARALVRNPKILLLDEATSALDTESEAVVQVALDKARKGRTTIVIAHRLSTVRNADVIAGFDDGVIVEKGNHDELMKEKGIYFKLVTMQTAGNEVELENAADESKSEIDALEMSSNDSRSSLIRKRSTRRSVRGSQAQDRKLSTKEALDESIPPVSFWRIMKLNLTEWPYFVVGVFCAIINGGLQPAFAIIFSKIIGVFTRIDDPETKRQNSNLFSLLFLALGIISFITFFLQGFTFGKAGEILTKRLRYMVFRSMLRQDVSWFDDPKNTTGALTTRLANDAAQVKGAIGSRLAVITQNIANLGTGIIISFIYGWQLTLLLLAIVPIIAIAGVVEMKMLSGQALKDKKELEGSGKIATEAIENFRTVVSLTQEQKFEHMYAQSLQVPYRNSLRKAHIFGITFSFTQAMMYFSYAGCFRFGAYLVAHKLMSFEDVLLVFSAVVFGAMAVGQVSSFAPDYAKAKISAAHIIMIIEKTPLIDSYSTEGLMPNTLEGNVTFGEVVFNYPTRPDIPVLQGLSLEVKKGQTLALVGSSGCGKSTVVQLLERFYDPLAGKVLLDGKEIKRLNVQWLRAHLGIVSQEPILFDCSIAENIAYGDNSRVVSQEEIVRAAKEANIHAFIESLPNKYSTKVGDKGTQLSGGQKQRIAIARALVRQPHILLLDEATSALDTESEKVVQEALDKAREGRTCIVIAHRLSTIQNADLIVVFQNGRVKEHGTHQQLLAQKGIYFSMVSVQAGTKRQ

Vd [1]: 2 L/kg
Tmax [2]: 2 h
bioavailability [3]: 57%
Kp [7]: 6.8
clearance [8]: 0.72 L/h/kg
Vd [9]: 2 L/kg
Tmax [10]: 0.75 h
Cmax [11]: 0.226 µg/mL
concentration at 1 h [12]: 13.1 µg/mL
half-life [13]: 2.2 h
Cmax [14]: 0.705 µg/mL
IC50 (Cytochrome P450 2C19): 79 µM
solubility [15]: 16.3 mg/mL
solubility [16]: 6.9 mg/mL
IC50 (Cytochrome P450 2A6): > 100 µM
IC50 (Cytochrome P450 2C8): > 100 µM
inhibition (INH) [17]: Not Active
inhibition (INH) [18]: Not Active
Structure (SMILES): Cl.NC(=O)[C@@H]1CC[C@H](c2ccc(OCc3ccccc3F)cc2)N1 [RAXATRIGINE HYDROCHLORIDE]
Activity (Rattus norvegicus [4]): Active
ED50 (Rattus norvegicus [5]): 0.91 mg/kg
Cp(f) [6]: 0.0019 µg/mL
